Consider 8 compounds from ChEMBL document CHEMBL5143761, “Aroylhydrazone Glycoconjugate Prochelators Exploit Glucose Transporter 1 (GLUT1) to Target Iron in Cancer Cells” (ACS Med Chem Lett, 2022).

In data set [1] the test system is A2780. In words: Antiproliferative activity against human A2780 cells incubated for 72 hrs by MTT assay. The class given is functional, cell-based. The settings on record: A2780, 72 h. In a few lines:
(§1)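 MTT assay after 72 h continuous exposure in MDA-MB-231 breast and A2780 ovarian cancer cells and MRC-5 normal lung fibroblasts. IC50 taken from the resulting dose–response.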
(In general: Formazan colour is commonly taken as a measure of viable cells.)

In data set [2] the test system is MDA-MB-231. In words: Antiproliferative activity against human MDA-MB-231 cells incubated for 72 hrs by MTT assay. The class given is functional, cell-based. The settings on record: MDA-MB-231, 72 h. In a few lines:
as §1

The nature of data set [3]: Antiproliferative activity against human MRC5 cells incubated for 72 hrs by MTT assay. The class given is toxicity, cell-based. The essentials: as §1
In data set [4] the test system is A2780. In words: Induction of apoptosis in human A2780 cells assessed as early apoptosis level at 20 uM incubated for 48 hrs by PI and FITC-Annexin V staining based flow cytometry. The class given is functional. The essentials:
(§2)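 A2780 cells exposed to compound (20 μM) for 48 h. Cells then stained with FITC-Annexin V and propidium iodide and analysed by flow cytometry for early and late apoptotic fractions. Triplicate, mean ± standard deviation.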
In general terms: A flow cytometer gives signals particle by particle.

Data set [5] can be described thus: (§3) Inhibition of cellular uptake of fluorescent glucose 2-NBDG in human A2780 cells at 50 uM incubated for 20 mins by flow cytometry. The class given is functional. Details: scale not given: the % may be the effect or the level left. In a few lines:
(§4)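 A2780 cells held 12 h in glucose-free medium. They were then coincubated for 20 min with compound (50 μM) and 2-NBDG (100 μM) in growth medium with 1 g/L D-glucose. 2-NBDG uptake was read as flow-cytometric fluorescence, with phloretin (50 μM) as positive control. Triplicate, mean ± standard deviation.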

In data set [6] the test system is MDA-MB-231. In words: Antiproliferative activity against human MDA-MB-231 cells ectopically overexpressing GLUT1 incubated for 72 hrs by MTT assay relative to normal cells. The class given is functional, cell-based. In a few lines:
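MDA-MB-231 derivative line transduced to overexpress GLUT1 is compared with an isogenic control line transduced with the same vector expressing Turbo-635 fluorescent protein. GLUT1 levels were checked by Western blot. IC50 from MTT after 72 h. Triplicate, mean ± standard deviation.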

Data set [7] in a line: Induction of intracellular iron sequestration in human A2780 cells at 20 uM by calcein based fluorescence assay.
Data set [8] deals with A2780. In words: Antiproliferative activity against human A2780 cells incubated for 72 hrs in presence of 12.5 uM GLUT1 inhibitor phloretin by MTT assay. The class given is functional, cell-based. In a few lines:
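A2780 cells given test compound together with the GLUT1 inhibitor phloretin (12.5 μM) for 72 h. Read-out by MTT, giving IC50. Triplicate runs, reported as mean ± standard deviation.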

The test system of data set [9] is A2780. In words: Induction of apoptosis in human A2780 cells assessed as late apoptosis level at 20 uM incubated for 48 hrs by PI and FITC-Annexin V staining based flow cytometry. The class given is functional. The essentials:
as §2

Data set [10] in a line: Ratio of IC50 for antiproliferative activity against human A2780 cells incubated for 72 hrs in presence of 12.5 uM GLUT1 inhibitor phloretin by MTT assay to IC50 antiproliferative activity against human A2780 cells incubated for 72 hrs in absence of 12.5 uM GLUT1 inhibitor phloretin by MTT assay. The class given is functional. The essentials:
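A2780 ovarian cancer cells were treated for 72 h with compound, either alone or coincubated with the GLUT1 inhibitor phloretin at 12.5 μM. Viability was read by MTT assay. IC50 values were determined in triplicate under each condition and reported as averages ± standard deviation. The value is the IC50 with phloretin relative to the IC50 without it.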

The test system of data set [11] is A2780. Described as §3. The class given is functional. The essentials:
as §4

Structures are written as SMILES. Activity calls are given as the source filed them. The rule behind the calls is not given here.

As a reminder, the IC50 is the point on the concentration scale where inhibition reaches its midpoint. With `O=C(CCSSc1ccccc1/C=N/NC(=O)c1ccccc1)OC[C@H]1OC(O)[C@H](O)[C@@H](O)[C@@H]1O` (stereo partly drawn), the IC50 in data set [1] came to 5.2 µM; in [2], 17 µM. The same compound came in with an IC50 at 72 h in data set [3] of 26 µM. Besides, the Activity in data set [4] was 5%; in [5], >20%; in data set [7], 20%. Besides, the outcome in data set [6] was Active.
Consider `COC(=O)CCSSc1ccccc1/C=N/NC(=O)c1ccccc1`, for which the IC50 in [1] is 2.1 µM; in data set [2], 12 µM. In data set [3], the IC50 at 72 h turned out to be 12 µM. Further, the Activity in data set [4] is recorded as 5%; in [7], 20%. Also, the inhibition entry in [8] is “Active”. The result in data set [6] was Active.
Turning to `CC(=O)N(O)CCCCCNC(=O)CCC(=O)N(O)CCCCCNC(=O)CCC(=O)N(O)CCCCCN` [DEFEROXAMINE], the IC50 in data set [1] worked out at 3.5 µM; in [2], 6.1 µM. In data set [3], this compound gave an IC50 at 72 h of 9 µM.
Regarding `O=C(CCSSc1ccccc1/C=N/NC(=O)c1ccccc1)OC[C@H]1OC(O)C[C@@H](O)[C@@H]1O` (stereo partly drawn), the concentration for half-maximal inhibition (IC50) in data set [1] stood at 2.5 µM; in data set [2] it was 22 µM. In addition, inhibition in [3] was half-maximal at 29 µM (IC50 at 72 h). In addition, the Activity in data set [4] was 5%; in data set [9] it was 20%; in [5], >20%; in [7], 20%. Moreover, the “Ratio IC50” value in data set [10] is on record as >5. Also, in data set [6], the outcome was Active.
In the case of `O=C(N/N=C/c1ccccc1O)c1ccncc1` [SALINAZID], the Activity in data set [4] came out at 7.8%; in [9], 38%.
For `O=C(CCSSc1ccccc1/C=N/NC(=O)c1ccccc1)N[C@H]1C(O)O[C@H](CO)[C@@H](O)[C@@H]1O` (stereo partly drawn), the half-inhibitory concentration (IC50) in data set [1] was determined as 5.3 µM; in data set [2] it was 17 µM. Also, 33 µM corresponded to half-maximal inhibition in data set [3] (IC50 at 72 h). In addition, the Activity in data set [4] is 5%; in data set [5] it was >20%; in [7], 20%. For the same compound, the result in data set [6] was Active.
On to `O=C(CCc1ccc(O)cc1)c1c(O)cc(O)cc1O`, for which the inhibition result in [11] was “Active”.
Consider `OC[C@H]1OC(O)C[C@@H](O)[C@@H]1O` (stereo partly drawn), for which the values for the Activity in data set [4] and in [9] were 3.6% and 3.4%, respectively.
